In PubChem BioAssay AID588837 (Broad Institute, 2011):
The source made the active and inactive calls. The rule behind the calls is not given here.

Target: Scavenger receptor class B member 1 (Mus musculus) (UniProt Q61009)
Test: inhibitors of C384S mutant SR-BI HDL uptake, late-stage follow-up, mechanism study for SR-BI HDL uptake inhibitor project, C384S mutant cells, scintillation, powder samples (AID 588837)
Details: CHO ldlA C384S mSR-BI, [3H]CE-HDL uptake, 2 h; at 1 µM; stronger effect = lower value
Summary of the method: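 Test system: CHO cells lacking LDL receptor, overexpressing C384S mutant SR-BI; Buffer or medium: Ham's F12K medium with 0.5% fatty acid-free BSA; Compound: 0.5% DMSO with compound; Timing: 1 h pretreatment plus 2 h uptake at 37 °C; Signal: scintillation counting of cell-associated tritium label; Controls: 40-fold excess unlabeled HDL defining nonspecific background uptake.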

Chain of Scavenger receptor class B member 1 (Mus musculus) (Q61009 whole entry C384S): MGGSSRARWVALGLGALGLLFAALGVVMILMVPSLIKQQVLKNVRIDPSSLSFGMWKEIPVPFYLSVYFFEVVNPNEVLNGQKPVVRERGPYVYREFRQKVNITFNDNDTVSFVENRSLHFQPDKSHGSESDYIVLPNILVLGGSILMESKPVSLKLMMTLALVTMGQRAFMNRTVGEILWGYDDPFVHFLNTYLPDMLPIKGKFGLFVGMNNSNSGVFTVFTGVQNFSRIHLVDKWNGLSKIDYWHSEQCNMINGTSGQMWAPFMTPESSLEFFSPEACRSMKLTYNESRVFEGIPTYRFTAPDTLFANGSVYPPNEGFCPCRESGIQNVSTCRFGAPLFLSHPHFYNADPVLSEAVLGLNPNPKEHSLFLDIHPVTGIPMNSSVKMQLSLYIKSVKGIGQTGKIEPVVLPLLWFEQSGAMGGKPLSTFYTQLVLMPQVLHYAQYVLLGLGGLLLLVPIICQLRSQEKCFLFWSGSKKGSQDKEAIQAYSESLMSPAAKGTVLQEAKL

| SMILES | cholesterol uptake |
| --- | --- |
| CCC(=O)N1CCc2cc(-c3csc(NC(=O)c4ccco4)n3)ccc21 | 88.3% |
| CCOC(=O)N1CCC(NC(=O)c2ccc3c(c2)N(Cc2ccc(F)cc2)CCS3)CC1 | 78.2% |
| COc1ccc(-c2nnn(CC(=O)N(C3CCCCC3)C(C)C(=O)NC3CCCC3)n2)cc1OC (stereo not given) | 89.4% |

Next, values leading:

| cholesterol uptake | SMILES |
| --- | --- |
| 84.4% | Cc1ccc2oc(-c3cccc(NC(=O)c4cc(-n5cnnc5)ccc4Cl)c3)nc2c1 |
| 121% (inactive) | O=C(Nc1ccc(Cl)cc1C(=O)c1ccc(Cl)cc1)c1cc(Br)ccc1NS(=O)(=O)c1ccc(Cl)cc1 |
